According to publication PMC11342948 (International Journal of Nanomedicine, 2024):

What was measured:
[1] = system: MPTP-induced PD model; experiment: Behavioral assays; format: in vivo, C57BL/6J mice
Method in brief: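 Male C57BL/6J mice (8 weeks, 22–25 g), 12 per cohort, given MPTP 30 mg/kg/day i.p. in 0.9% saline for 5 days, with daily i.v. test compound (13 mg/kg, free or liposomal), L-Dopa 4.95 mg/kg or saline. On day 16: 10-min video-tracked open field (50 cm box, 30×30 cm centre) and vertical pole descent (1.5 cm × 55 cm, head up; T-turn, T-total). n=8, mean ± SD.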

[2] = system: MPTP-induced PD model; experiment: Dopamine and its metabolites in the striatum; format: in vivo, C57BL/6J mice; details: for dopamine levels: L-Dopa 4.95 mg/kg, ECH 13 mg/kg
[3] = system: MPTP-induced PD model; experiment: Oxidative stress assay in the striatum; format: in vivo, C57BL/6J mice; details: vs MPTP cohort
Method in brief: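 The MPTP mouse model used male C57BL/6J mice given 30 mg/kg/day i.p. for 5 days, with daily i.v. test compound at 13 mg/kg. After day-16 behaviour and perfusion, striatum was homogenised in 1% triton (1 g/9 mL) and spun at 15294 g, 4°C, 10 min. SOD, GSH-PX and MDA in the supernatant were measured with commercial kits per the manufacturer.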

[4] = system: MPTP-induced PD model; experiment: Tyrosine hydroxylase immunohistochemical staining; format: in vivo, C57BL/6J mice
Method in brief: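 In the same MPTP model (30 mg/kg/day i.p., 5 days; daily i.v. test compound), perfused brains were cut into 5 μm coronal sections. These were incubated with rabbit polyclonal anti-TH (1:400, PBS) overnight at 4°C, then HRP secondary (1:200), with DAB detection. Striatal TH fiber immunoreactivity was quantified by image analysis. TH-positive neurons were counted in every sixth section through the substantia nigra.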

[5] = Evans blue BBB integrity test; format: in vivo, mice; details: Evans blue 50 mg/kg intravenously, 30 minutes
[6] = system: bEnd.3 monolayer; experiment: In vitro BBB penetration, transwell model; details: 2 μg/mL
[7] = open-field test, day 16, vs MPTP-treated mice
[8] = pole test, day 16, vs MPTP-treated cohort

Molecule: N[C@@H](Cc1ccc(O)c(O)c1)C(=O)O [L-Dopa, levodopa]
- average speed [1, 7]: increased
- movement within the central area [1, 7]: significantly improved
- percentage of time spent in the center [1, 7]: increased
- time spent immobile [1, 7]: decreasing
- total distance traveled [1, 7]: increased
- T-total [1, 8]: significantly reduced
- T-turn [1, 8]: significantly reduced
- DOPAC levels, increase compared to the MPTP cohort [2]: 1.59 fold
- HVA levels, increase compared to the MPTP cohort [2]: 1.63 fold
- dopamine levels ([2]; MPTP 30 mg/kg i.p. five days): 1.27 ± 0.09 ng/mg of wet striatum tissue
- GSH-PX levels [3]: significantly elevated
- MDA levels [3]: reducing
- SOD levels [3]: significantly elevated
- MPTP-induced reduction in TH immunoreactivity in the striatum ([4]; striatum): effectively counteracted
- TH-positive neuron counts in the substantia nigra ([4]; substantia nigra): partially restored

Molecule: CN1CC=C(c2ccccc2)CC1 [MPTP, 1-methyl-4-phenyl-1,2,3,6-tetrahydropyridine]
- dopamine levels, reduction compared to the control ([2]; MPTP 30 mg/kg i.p. five days): 2.65 fold
- dopamine levels ([2]; MPTP 30 mg/kg i.p. five days): 0.95 ± 0.15 ng/mg of wet striatum tissue
- BBB integrity (Evans blue levels in brain tissue) [5]: did not compromise BBB integrity

Molecule: O=C([O-])c1ccccc1-c1c2ccc(=O)cc-2oc2cc([O-])ccc12.[Na+].[Na+] [fluorescein sodium]
- apparent permeability coefficient [6]: 6.92 ± 3.92×10^−6 cm/s

Molecule: Echinacoside [Free ECH]
- dopamine levels ([2]; MPTP 30 mg/kg i.p. five days): 1.27 ± 0.36 ng/mg of wet striatum tissue
- neuroprotection (TH immunohistochemistry) ([4]; compared to the MPTP cohort / other treatments): did not provide significant neuroprotection
